Source: ChEMBL document CHEMBL4665898, “Semisynthetic Analogs of the Antibiotic Fidaxomicin-Design, Synthesis, and Biological Evaluation” (ACS Med Chem Lett, 2020)
In brackets after ≈: the same amount, converted by molar mass.

What was measured:
[1] = Aqueous solubility of the compound in phosphate buffer at pH 7 after 5 hrs by UHPLC analysis; format: physicochemical
Method in brief: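 Solid added to 1.0 mL pH 7 phosphate buffer containing 50 µg/mL caffeine internal standard until saturated. Stirred 5 h at room temperature, passed through a 0.22 µm filter, then run on C18 UHPLC with a water/MeCN + 0.1 % HCOOH gradient. Analyte/IS peak-area ratio was converted to concentration using a linear calibration from MeOH standards at 50–500 µg/mL.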

[2] = tested on: Clostridioides difficile; assay: Antibacterial activity against Clostridium difficile ATCC 700057 incubated for 46 hrs in anaerobic condition by CLSI-based broth microdilution assay; format: functional
[3] = tested on: Clostridioides difficile; assay: Antibacterial activity against Clostridium difficile 5680 incubated for 46 hrs in anaerobic condition by CLSI-based broth microdilution assay; format: functional
[4] = tested on: Staphylococcus aureus; assay: Antibacterial activity against Staphylococcus aureus ATCC 29213 incubated overnight by broth dilution method; format: functional
Method in brief: (§1)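 Strains pre-grown overnight at 37 °C on Mueller Hinton II agar; CLSI broth dilution, inoculum about 7.5 × 10^5 CFU/well. Compounds taken from 1.0 mg/mL stocks in 50 % methanol/H2O, diluted in H2O as 2-fold series. Plates held at 37 °C overnight; MIC read visually as lowest concentration with no growth.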

[5] = tested on: Bacillus subtilis; assay: Antibacterial activity against Bacillus subtilis DSM3256 incubated overnight by broth dilution method; format: functional; method in brief: as §1
[6] = tested on: Mycobacterium tuberculosis; assay: Antimycobacterial activity against recombinant Mycobacterium tuberculosis H37Rv expressed in green fluorescence protein by measuring increase in fluorescence after 10 days in presence of middlebrook 7H9/OADC medium by GFP reporter gene assay; format: functional; conditions: 240 h, time 10 day
[7] = tested on: Clostridioides difficile; assay: Antibacterial activity against Clostridium difficile 8264 incubated for 46 hrs in anaerobic condition by CLSI-based broth microdilution assay; format: functional
[8] = tested on: Clostridioides difficile; assay: Antibacterial activity against Clostridium difficile ATCC 9689 incubated for 46 hrs in anaerobic condition by CLSI-based broth microdilution assay; format: functional; conditions: ATCC 9689 = DSM 1296
[9] = tested on: Clostridioides difficile; assay: Antibacterial activity against Clostridium difficile 8282 incubated for 46 hrs in anaerobic condition by CLSI-based broth microdilution assay; format: functional
[10] = tested on: Clostridioides difficile; assay: Antibacterial activity against Clostridium difficile BAA-1805 incubated for 46 hrs in anaerobic condition by CLSI-based broth microdilution assay; format: functional
[11] = tested on: Clostridioides difficile; assay: Antibacterial activity against Clostridium difficile 8260 incubated for 46 hrs in anaerobic condition by CLSI-based broth microdilution assay; format: functional
[12] = tested on: Clostridioides difficile; assay: Antibacterial activity against Clostridium difficile 8290 incubated for 46 hrs in anaerobic condition by CLSI-based broth microdilution assay; format: functional
[13] = tested on: Clostridioides difficile; assay: Antibacterial activity against Clostridium difficile ATCC 43255 incubated for 46 hrs in anaerobic condition by CLSI-based broth microdilution assay; format: functional
[14] = tested on: Clostridioides difficile; assay: Antibacterial activity against Clostridium difficile BAA-1875 incubated for 46 hrs in anaerobic condition by CLSI-based broth microdilution assay; format: functional

Row | SMILES | solubility at 5 h [1] [µg/mL] | MIC [2] [µg/mL] | MIC [3] [µg/mL] | MIC [4] [µg/mL] | MIC [5] [µg/mL] | MIC90 [6] [µg/mL] | MIC [7] [µg/mL] | MIC [8] [µg/mL] | MIC [9] [µg/mL] | MIC [10] [µg/mL] | MIC [11] [µg/mL] | MIC [12] [µg/mL] | MIC [13] [µg/mL] | MIC [14] [µg/mL]
1 | CCc1c(Cl)c(OCC(=O)N2CCC(O)CC2)c(Cl)c(OCC(=O)N2CCC(O)CC2)c1C(=O)O[C@@H]1[C@@H](O)[C@@H](OC)[C@@H](OC/C2=C\C=C\C[C@H](O)/C(C)=C/[C@H](CC)[C@@H](O[C@@H]3OC(C)(C)[C@@H](OC(=O)C(C)C)[C@H](O)[C@@H]3O)/C(C)=C/C(C)=C/C[C@@H]([C@@H](C)O)OC2=O)O[C@H]1C | 213 (≈ 159 µM) | – | – | – | – | – | – | – | – | – | – | – | – | –
2 | CCc1c(Cl)c(OCCCn2cc(CCN3CCC(N)CC3)nn2)c(Cl)c(O)c1C(=O)O[C@@H]1[C@@H](O)[C@@H](OC)[C@@H](OC/C2=C\C=C\C[C@H](O)/C(C)=C/[C@H](CC)[C@@H](O[C@@H]3OC(C)(C)[C@@H](OC(=O)C(C)C)[C@H](O)[C@@H]3O)/C(C)=C/C(C)=C/C[C@@H]([C@@H](C)O)OC2=O)O[C@H]1C | – | 2 (≈ 1.55 µM) | 8 (≈ 6.19 µM) | > 64 | > 64 | 4 | 8 (≈ 6.19 µM) | 0.5 (≈ 0.387 µM) | 1 (≈ 0.773 µM) | 8 (≈ 6.19 µM) | 4 (≈ 3.09 µM) | 4 (≈ 3.09 µM) | 4 (≈ 3.09 µM) | 2 (≈ 1.55 µM)
3 | CCc1c(Cl)c(OCC(=O)N2CCC(O)CC2)c(Cl)c(O)c1C(=O)O[C@@H]1[C@@H](O)[C@@H](OC)[C@@H](OC/C2=C\C=C\C[C@H](O)/C(C)=C/[C@H](CC)[C@@H](O[C@@H]3OC(C)(C)[C@@H](OC(=O)C(C)C)[C@H](O)[C@@H]3O)/C(C)=C/C(C)=C/C[C@@H]([C@@H](C)O)OC2=O)O[C@H]1C | 180 (≈ 150 µM) | – | – | – | – | – | – | – | – | – | – | – | – | –
4 | CCc1c(Cl)c(OCCOCCOCCOCCOCCOCCOC)c(Cl)c(OCCOCCOCCOCCOCCOCCOC)c1C(=O)O[C@@H]1[C@@H](O)[C@@H](OC)[C@@H](OC/C2=C\C=C\C[C@H](O)/C(C)=C/[C@H](CC)[C@@H](O[C@@H]3OC(C)(C)[C@@H](OC(=O)C(C)C)[C@H](O)[C@@H]3O)/C(C)=C/C(C)=C/C[C@@H]([C@@H](C)O)OC2=O)O[C@H]1C | 504 (≈ 312 µM) | – | – | – | – | – | – | – | – | – | – | – | – | –
5 | CCOC(=O)COc1c(Cl)c(O)c(C(=O)O[C@@H]2[C@@H](O)[C@@H](OC)[C@@H](OC/C3=C\C=C\C[C@H](O)/C(C)=C/[C@H](CC)[C@@H](O[C@@H]4OC(C)(C)[C@@H](OC(=O)C(C)C)[C@H](O)[C@@H]4O)/C(C)=C/C(C)=C/C[C@@H]([C@@H](C)O)OC3=O)O[C@H]2C)c(CC)c1Cl | – | 8 (≈ 6.99 µM) | > 16 | 16 (≈ 14 µM) | 32 (≈ 28 µM) | 2 | > 16 | 2 (≈ 1.75 µM) | 8 (≈ 6.99 µM) | > 16 | 16 (≈ 14 µM) | 16 (≈ 14 µM) | > 16 | 8 (≈ 6.99 µM)
6 | CCc1c(Cl)c(OCC(=O)N2CCN(c3cc4c(cc3F)c(=O)c(C(=O)O)cn4C3CC3)CC2)c(Cl)c(O)c1C(=O)O[C@@H]1[C@@H](O)[C@@H](OC)[C@@H](OC/C2=C\C=C\C[C@H](O)/C(C)=C/[C@H](CC)[C@@H](O[C@@H]3OC(C)(C)[C@@H](OC(=O)C(C)C)[C@H](O)[C@@H]3O)/C(C)=C/C(C)=C/C[C@@H]([C@@H](C)O)OC2=O)O[C@H]1C | – | 0.06 (≈ 0.042 µM) | 0.12 (≈ 0.084 µM) | > 64 | 32 (≈ 22.4 µM) | 1 | 0.12 (≈ 0.084 µM) | ≤ 0.015 | 0.03 (≈ 0.021 µM) | 0.12 (≈ 0.084 µM) | 0.03 (≈ 0.021 µM) | 0.12 (≈ 0.084 µM) | 0.03 (≈ 0.021 µM) | 0.06 (≈ 0.042 µM)
7 | CCc1c(Cl)c(OCCCn2cc(CCN3CCC(N)CC3)nn2)c(Cl)c(OCCCn2cc(CCN3CCC(N)CC3)nn2)c1C(=O)O[C@@H]1[C@@H](O)[C@@H](OC)[C@@H](OC/C2=C\C=C\C[C@H](O)/C(C)=C/[C@H](CC)[C@@H](O[C@@H]3OC(C)(C)[C@@H](OC(=O)C(C)C)[C@H](O)[C@@H]3O)/C(C)=C/C(C)=C/C[C@@H]([C@@H](C)O)OC2=O)O[C@H]1C | 451 (≈ 295 µM) | > 16 | > 16 | > 64 | 8 (≈ 5.23 µM) | 16 | > 16 | > 16 | > 16 | > 16 | > 16 | > 16 | > 16 | > 16
8 | CCc1c(Cl)c(OCCCn2cc(COCCOCCOCCOCCOCCC(=O)O)nn2)c(Cl)c(O)c1C(=O)O[C@@H]1[C@@H](O)[C@@H](OC)[C@@H](OC/C2=C\C=C\C[C@H](O)/C(C)=C/[C@H](CC)[C@@H](O[C@@H]3OC(C)(C)[C@@H](OC(=O)C(C)C)[C@H](O)[C@@H]3O)/C(C)=C/C(C)=C/C[C@@H]([C@@H](C)O)OC2=O)O[C@H]1C | > 2000 | – | – | – | – | – | – | – | – | – | – | – | – | –
9 | CCc1c(Cl)c(OCCOCCOCCOCCOCCOCCOCCOCCn2cc(CN3CCN(/N=C/c4c5c(O)c6c(O)c(C)c7c(c6c4O)C(=O)[C@@](C)(O/C=C/[C@H](OC)[C@@H](C)[C@@H](OC(C)=O)[C@H](C)[C@H](O)[C@H](C)[C@@H](O)[C@@H](C)/C=C/C=C(\C)C(=O)N5)O7)CC3)nn2)c(Cl)c(O)c1C(=O)O[C@@H]1[C@@H](O)[C@@H](OC)[C@@H](OC/C2=C\C=C\C[C@H](O)/C(C)=C/[C@H](CC)[C@@H](O[C@@H]3OC(C)(C)[C@@H](OC(=O)C(C)C)[C@H](O)[C@@H]3O)/C(C)=C/C(C)=C/C[C@@H]([C@@H](C)O)OC2=O)O[C@H]1C | – | ≤ 0.015 | ≤ 0.015 | 4 (≈ 1.75 µM) | 4 (≈ 1.75 µM) | 0.5 | 0.03 (≈ 0.0131 µM) | ≤ 0.015 | 4 (≈ 1.75 µM) | ≤ 0.015 | ≤ 0.015 | 0.03 (≈ 0.0131 µM) | ≤ 0.015 | ≤ 0.015
10 | O=C(O)c1cn(C2CC2)c2cc(N3CCNCC3)c(F)cc2c1=O [CIPROFLOXACIN] | – | – | – | – | – | 1 | – | – | – | – | – | – | – | –
11 | CCc1c(Cl)c(Oc2nncnn2)c(Cl)c(Oc2nncnn2)c1C(=O)O[C@@H]1[C@@H](O)[C@@H](OC)[C@@H](OC/C2=C\C=C\C[C@H](O)/C(C)=C/[C@H](CC)[C@@H](O[C@@H]3OC(C)(C)[C@@H](OC(=O)C(C)C)[C@H](O)[C@@H]3O)/C(C)=C/C(C)=C/C[C@@H]([C@@H](C)O)OC2=O)O[C@H]1C | – | 0.06 (≈ 0.0493 µM) | 0.5 (≈ 0.41 µM) | – | – | – | 0.25 (≈ 0.205 µM) | 0.03 (≈ 0.0246 µM) | 0.06 (≈ 0.0493 µM) | 0.25 (≈ 0.205 µM) | 0.12 (≈ 0.0985 µM) | 0.12 (≈ 0.0985 µM) | 0.12 (≈ 0.0985 µM) | 0.25 (≈ 0.205 µM)
12 | CCc1c(Cl)c(OCC(=O)N2CCNCC2)c(Cl)c(O)c1C(=O)O[C@@H]1[C@@H](O)[C@@H](OC)[C@@H](OC/C2=C\C=C\C[C@H](O)/C(C)=C/[C@H](CC)[C@@H](O[C@@H]3OC(C)(C)[C@@H](OC(=O)C(C)C)[C@H](O)[C@@H]3O)/C(C)=C/C(C)=C/C[C@@H]([C@@H](C)O)OC2=O)O[C@H]1C | 81 (≈ 68.4 µM) | 0.25 (≈ 0.211 µM) | 0.5 (≈ 0.422 µM) | > 64 | > 64 | 1 | 0.5 (≈ 0.422 µM) | 0.03 (≈ 0.0253 µM) | 0.06 (≈ 0.0507 µM) | 0.5 (≈ 0.422 µM) | 0.03 (≈ 0.0253 µM) | 0.25 (≈ 0.211 µM) | 0.5 (≈ 0.422 µM) | 0.5 (≈ 0.422 µM)
13 | CO[C@H]1/C=C/O[C@@]2(C)Oc3c(C)c(O)c4c(O)c(c(/C=N/N5CCN(C)CC5)c(O)c4c3C2=O)NC(=O)/C(C)=C\C=C\[C@H](C)[C@H](O)[C@@H](C)[C@@H](O)[C@@H](C)[C@H](OC(C)=O)[C@@H]1C [RIFAMPIN] | – | ≤ 0.015 | ≤ 0.015 | 0.008 (≈ 0.00972 µM) | 0.25 (≈ 0.304 µM) | – | ≤ 0.015 | ≤ 0.015 | > 16 | ≤ 0.015 | > 16 | ≤ 0.015 | ≤ 0.015 | ≤ 0.015
14 | CCOC(=O)COc1c(Cl)c(CC)c(C(=O)O[C@@H]2[C@@H](O)[C@@H](OC)[C@@H](OC/C3=C\C=C\C[C@H](O)/C(C)=C/[C@H](CC)[C@@H](O[C@@H]4OC(C)(C)[C@@H](OC(=O)C(C)C)[C@H](O)[C@@H]4O)/C(C)=C/C(C)=C/C[C@@H]([C@@H](C)O)OC3=O)O[C@H]2C)c(OCC(=O)OCC)c1Cl | – | 16 (≈ 13 µM) | > 16 | 32 (≈ 26 µM) | 8 (≈ 6.5 µM) | 0.5 | > 16 | 4 (≈ 3.25 µM) | 16 (≈ 13 µM) | > 16 | 16 (≈ 13 µM) | 16 (≈ 13 µM) | > 16 | 16 (≈ 13 µM)
